Tests used:
[1] = biological target: T1, Adenosine receptor A1 (Rattus norvegicus, UniProt P25099); assay: Displacement of [3H]-CHA (N6-Cyclohexyl adenosine) from adenosine A1 receptor in rat brain; type: tissue-based
T1 sequence (P25099 whole entry): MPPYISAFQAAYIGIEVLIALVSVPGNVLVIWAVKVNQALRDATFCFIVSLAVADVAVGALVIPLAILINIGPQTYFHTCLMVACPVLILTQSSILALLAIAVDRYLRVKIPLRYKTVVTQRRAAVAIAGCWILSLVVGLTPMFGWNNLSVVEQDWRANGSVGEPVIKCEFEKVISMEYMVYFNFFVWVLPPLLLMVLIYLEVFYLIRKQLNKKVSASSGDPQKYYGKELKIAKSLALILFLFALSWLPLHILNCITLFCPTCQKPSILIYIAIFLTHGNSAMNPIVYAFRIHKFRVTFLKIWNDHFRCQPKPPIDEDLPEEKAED
Summary of the method: (§1)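 Rat brain radioligand displacement binding. IC50 values (μM) were derived by nonlinear regression from four or five concentrations of compound.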

[2] = biological target: Beta-1 adrenergic receptor (Rattus norvegicus, UniProt P18090); assay: Displacement of [3H]DHA (Dihydroalprenolol) from beta-1 adrenergic receptor in rat brain; type: tissue-based; summary of the method: as §1
Sequence of Beta-1 adrenergic receptor (P18090 whole entry): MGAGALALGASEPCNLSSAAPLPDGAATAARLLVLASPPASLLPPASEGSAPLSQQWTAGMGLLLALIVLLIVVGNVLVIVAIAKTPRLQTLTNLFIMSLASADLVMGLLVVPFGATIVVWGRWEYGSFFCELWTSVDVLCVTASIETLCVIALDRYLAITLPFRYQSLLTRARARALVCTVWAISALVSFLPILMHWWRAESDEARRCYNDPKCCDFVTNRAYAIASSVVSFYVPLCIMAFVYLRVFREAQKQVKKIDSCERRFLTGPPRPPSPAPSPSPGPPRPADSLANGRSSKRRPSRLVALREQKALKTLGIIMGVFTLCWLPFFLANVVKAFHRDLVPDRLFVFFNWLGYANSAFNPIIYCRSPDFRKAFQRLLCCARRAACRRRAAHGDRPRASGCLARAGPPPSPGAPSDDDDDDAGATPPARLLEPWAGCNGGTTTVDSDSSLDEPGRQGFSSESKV

[3] = Displacement of [3H]CHA (N6-Cyclohexyl adenosine) from rat brain adenosine A1 receptor
[4] = biological target: Beta-2 adrenergic receptor (Rattus norvegicus, UniProt P10608); assay: Displacement of [3H]DHA (Dihydroalprenolol) from beta-2 adrenergic receptor in rat brain; type: tissue-based; summary of the method: as §1
Sequence of Beta-2 adrenergic receptor (P10608 whole entry): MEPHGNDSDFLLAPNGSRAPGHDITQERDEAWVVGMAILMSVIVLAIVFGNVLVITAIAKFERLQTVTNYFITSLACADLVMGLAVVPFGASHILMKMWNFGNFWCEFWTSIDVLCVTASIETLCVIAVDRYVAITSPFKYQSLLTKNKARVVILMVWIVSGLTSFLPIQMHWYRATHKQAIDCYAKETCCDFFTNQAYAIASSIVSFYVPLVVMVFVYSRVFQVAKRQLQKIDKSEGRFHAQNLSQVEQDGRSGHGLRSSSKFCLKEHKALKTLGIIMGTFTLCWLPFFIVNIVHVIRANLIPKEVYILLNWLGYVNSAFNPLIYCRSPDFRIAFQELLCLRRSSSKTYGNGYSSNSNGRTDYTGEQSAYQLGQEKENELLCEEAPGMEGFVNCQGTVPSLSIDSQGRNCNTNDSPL

[5] = test system: Mus musculus; assay: Inhibition of induction of ataxia in mouse after intraperitoneal administration; type: functional; conditions: ip
[6] = test system: Rattus norvegicus; assay: Inhibition of shelf-jump avoidance in rats after peroral administration.; type: functional
Summary of the method: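 One-way shelf-jump conditioned avoidance responding in rats. ED50 determined from at least three doses (N = 9).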

[7] = biological target: Serotonin 1 (5-HT1) receptor (Rattus norvegicus, UniProt P28564+P30940+P19327+P28565); assay: Displacement of [3H]-5-HT from serotonin-1 neurotransmitter receptor in rat brain; type: tissue-based; summary of the method: as §1
[8] = test system: Monkey; assay: Inhibition of Sidman avoidance in squirrel monkeys after the compound administered perorally; type: functional; conditions: in Saimiri, po
Summary of the method: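 Oral dosing in squirrel monkeys trained on continuous (Sidman) avoidance responding. ED50 reported ± SEM.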

[9] = test system: Mus musculus; assay: Inhibition of locomotor activity in mouse after intraperitoneal administration; type: functional
[10] = test system: Rattus norvegicus; assay: Inhibition of Sidman avoidance in rats after peroral administration; type: functional; conditions: po
Summary of the method: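 Continuous (Sidman) avoidance responding in rats with oral dosing. At least three doses per drug, four animals per dose. ED50 reported ± SEM.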

[11] = Rattus norvegicus, po, read-out: ED50
[12] = Mus musculus, ip, read-out: ED50

Row | SMILES | ED50 [5] | ED50 [6, 11] | ED50 [9, 12] | other results
1 | CSc1ccc2c(c1)N(CCC1CCCCN1C)c1ccccc1S2 (configuration not stated) [THIORIDAZINE] | > 10 mg/kg | 5.8 mg/kg | 4.4 mg/kg | IC50 [1]: > 10 µM; IC50 [2]: > 10 µM; IC50 [3]: > 10 µM; IC50 [4]: > 10 µM; IC50 [7]: 8.7 µM; ED50 [8]: 3.9 mg/kg
2 | CCC1=Nc2c(C)nn(C)c2C2=NC(C)CN12 (configuration not stated) | > 100 mg/kg | – | 21.6 mg/kg | ED50 [10]: 15.7 mg/kg
3 | Cc1nn(C)c2c1N=CN1CCN=C21 | > 100 mg/kg | – | 39.3 mg/kg | –
4 | CC1=Nc2c(C)nn(C)c2C2=NC(C)C(C)N12 (stereo in doubt; cis) | – | – | – | ED50 [6]: 26 mg/kg; ED50 [9]: 37.8 mg/kg
5 | Cc1cn2c(CC(=O)O)nc3c(C)nn(C)c3c2n1 | > 100 mg/kg | > 100 mg/kg | > 100 mg/kg | –
6 | CCn1nc(C)c2c1C1=NC(C)CN1C(C)=N2 (configuration not stated) | > 100 mg/kg | – | 25.7 mg/kg | ED50 [10]: 14.8 mg/kg
7 | Cc1nn(C)c2c1nc(C)n1cc(Cc3ccccc3)nc21 | > 100 mg/kg | 86 mg/kg | 83.3 mg/kg | –
8 | Cc1nn(C)c2c1N=C(Cc1ccccc1)N1CC(C)N=C21 (configuration not stated) | > 100 mg/kg | 62 mg/kg | 21.9 mg/kg | –
9 | CC[C@H]1CN2C(C)=Nc3c(C)nn(C)c3C2=N1 | > 100 mg/kg | 38 mg/kg | 42.8 mg/kg | –
10 | CC1=Nc2c(C)nn(C)c2C2=N[C@@H](C(C)C)CN12 | > 100 mg/kg | – | 57.3 mg/kg | –
11 | CC1=Nc2c(C)nn(C)c2C2=NC(C)CN12 (configuration not stated) | > 100 mg/kg | – | 32.1 mg/kg | –
12 | CC1=Nc2c(C)nn(C)c2C2=NC(C)C(C)N12 (stereo in doubt; trans) | > 100 mg/kg | – | 69.1 mg/kg | –
13 | Cc1nn(C)c2c1N=C(c1ccccc1)N1CC(C)N=C21 (configuration not stated) | > 100 mg/kg | 65 mg/kg | 62.5 mg/kg | –
14 | CCC1=Nc2c(C)nn(CC)c2C2=NC(C)CN12 (configuration not stated) | > 100 mg/kg | – | 27.2 mg/kg | ED50 [10]: 15.8 mg/kg
15 | CCC1=Nc2c(C)nn(C)c2C2=NCCN12 | > 100 mg/kg | 17 mg/kg | 22.8 mg/kg | ED50 [10]: 24.4 mg/kg
16 | CCc1nc2c(C)nn(C)c2c2nc(C)cn12 | > 100 mg/kg | – | 36.8 mg/kg | ED50 [10]: 11.4 mg/kg
17 | Cc1nn(C)c2c1N=C(C1CC1)N1CC(C)N=C21 (configuration not stated) | > 100 mg/kg | 12 mg/kg | 46.1 mg/kg | –

Row | SMILES | ED50 [5] | ED50 [6, 11] | ED50 [9, 12] | other results
18 | CC[C@@H]1CN2C(C)=Nc3c(C)nn(C)c3C2=N1 | > 100 mg/kg | 12 mg/kg | 61.1 mg/kg | –
19 | CCOC(=O)CC1=Nc2c(C)nn(C)c2C2=NC(C)CN12 (configuration not stated) | > 100 mg/kg | > 100 mg/kg | > 100 mg/kg | –
20 | CCn1nc(C)c2c1C1=NCC(c3ccccc3)N1C(C)=N2 (configuration not stated) | > 100 mg/kg | > 100 mg/kg | 75.5 mg/kg | –
21 | CCC1=Nc2c(C)nn(C)c2C2=NCC(C)N12 (configuration not stated) | > 100 mg/kg | – | 28.3 mg/kg | –
22 | CCCn1nc(C)c2c1C1=NC(C)CN1C(C)=N2 (configuration not stated) | > 100 mg/kg | – | 37.7 mg/kg | –
23 | CC1=Nc2c(C)nn(C)c2C2=NC(C)(C)CN12 | > 100 mg/kg | – | 22.7 mg/kg | ED50 [10]: 53.7 mg/kg
24 | CCc1nc2c(C)nn(C)c2c2nc(C)c(Cl)n12 | > 100 mg/kg | 100 mg/kg | > 100 mg/kg | –
25 | CCn1nc(C)c2c1C1=NCCN1C(C)=N2 | > 100 mg/kg | – | 22.7 mg/kg | ED50 [10]: 15.3 mg/kg
26 | CCc1cn2c(CC)nc3c(C)nn(C)c3c2n1 | > 30 mg/kg | 16 mg/kg | 20.6 mg/kg | –
27 | CCC1=Nc2c(C)nn(C)c2C2=NC(CC)CN12 (configuration not stated) | > 100 mg/kg | 32 mg/kg | 21.7 mg/kg | –
28 | Cc1nc2c3c(nc(C)n2c1C)c(C)nn3C | > 100 mg/kg | 10 mg/kg | 39.7 mg/kg | –
29 | CCc1nc2c(C)nn(C)c2c2ncc(C)n12 | > 100 mg/kg | 11 mg/kg | 35.5 mg/kg | –
30 | CCc1nc2c(C)nn(C)c2c2nccn12 | > 100 mg/kg | 15 mg/kg | 34.2 mg/kg | –
31 | O=C(CCCN1CCC(O)(c2ccc(Cl)cc2)CC1)c1ccc(F)cc1 [HALOPERIDOL] | > 3 mg/kg | 0.3 mg/kg | 0.27 mg/kg | ED50 [10]: 0.8 mg/kg
32 | Cc1cn2c(C)nc3c(C)nn(C)c3c2n1 | > 100 mg/kg | < 32 mg/kg | 73 mg/kg | –
33 | Cc1nn(C)c2c1N=CN1CC(C)N=C21 (configuration not stated) | > 100 mg/kg | – | 49.2 mg/kg | –
34 | Cc1nn(C)c2c1N=C(C(C)C)N1CC(C)N=C21 (configuration not stated) | > 100 mg/kg | 41 mg/kg | > 100 mg/kg | –

Source: ChEMBL document CHEMBL1124042, “Synthesis and potential antipsychotic activity of 1H-imidazo[1,2-c]pyrazolo[3,4-e]pyrimidines” (J Med Chem, 1988)
